Columns and labels:
[1] = tested on: CXCR4-positive MDA-MB-231 human breast cancer cells; assay: Matrigel invasion assay induced by CXCR4/CXCL12-mediated interaction; assay type: cell-based; conditions: MDA-MB-231, 22 h, read-out: Inhibition of cell invasion
Summary of the method: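 MDA-MB-231 cells were pre-mixed with test compound (100 nM) and seeded in the upper well of a Matrigel-coated chamber in serum-free medium. The lower well held CXCL12α (200 ng/mL) as chemoattractant. After 22 h in a humidified incubator, non-invading cells were swabbed off, and invading cells on the filter underside were methanol-fixed and H&E-stained. Percent invasion came from counts of stained cells.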

[2] = tested on: MCF-10A; assay: Cytotoxicity, cell viability; assay type: cell-based, human; conditions: concentrations as high as 100 μM, 24 h treatment
Summary of the method: (§1)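 Cells were seeded at 3000 cells/well and held 24 h at 37 °C in a CO2 incubator. They were then exposed to the test compound for 24 h at 37 °C. MTT-type tetrazolium reagent (CellTiter 96AQ) was added for a further 2 h, and absorbance was read at 490 nm.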

[3] = tested on: SKBR3; assay: Cytotoxicity, cell viability; assay type: cell-based, human; conditions: concentrations as high as 100 μM, 24 h treatment
Summary of the method: as §1

[4] = tested on: MDA-MB-231; assay: Cytotoxicity, cell viability; assay type: cell-based, human; conditions: concentrations as high as 100 μM, 24 h treatment
Summary of the method: as §1

[5] = Carrageenan-induced paw inflammation suppression test; assay type: in vivo; conditions: mouse paw after treatment with IIIm
[6] = target: CXCR4 (Homo sapiens, UniProt P61073); assay type: binding; conditions: fold loss of affinity vs RB-108
Sequence of CXCR4 (P61073 whole entry): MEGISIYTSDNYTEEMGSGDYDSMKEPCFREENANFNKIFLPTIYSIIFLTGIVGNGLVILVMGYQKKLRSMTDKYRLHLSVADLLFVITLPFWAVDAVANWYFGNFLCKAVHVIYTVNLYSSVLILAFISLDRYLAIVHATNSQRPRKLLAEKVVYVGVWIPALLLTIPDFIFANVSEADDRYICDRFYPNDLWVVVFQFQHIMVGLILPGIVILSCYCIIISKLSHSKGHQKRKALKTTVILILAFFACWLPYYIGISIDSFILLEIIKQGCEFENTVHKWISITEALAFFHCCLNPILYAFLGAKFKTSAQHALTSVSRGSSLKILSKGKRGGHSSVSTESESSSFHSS

With `c1cc(CN2CCCNCCNCCCNCC2)ccc1CN1CCCNCCNCCCNCC1` [AMD3100] the inhibition at 0.1 µM [1] was 55%.
With `O=C(NCc1ccc(CNS(=O)(=O)c2ccc3c(c2)CCO3)cc1)c1ccc(F)cc1` [IIIm, 4-Fluoro-N-(4-(((2,3-dihydrobenzofuran)-5-sulfonamido)methyl)benzyl)benzamide] the “Inhibition of proliferation (cytotoxicity)” value (from here on “Inhibition of proliferation”) [2] was “did not inhibit the proliferation”, the “Inhibition of proliferation” value [3] was “did not inhibit the proliferation” and the “Inhibition of proliferation” value [4] was “did not inhibit the proliferation”. The “Number of inflammatory cells accumulated in the paw tissue (histological analysis, H&E)” value [5] was “markedly decreased”.
In the case of `Cc1ccc(S(=O)(=O)NCc2ccc(CNC(=O)c3ccc(F)cn3)cc2)cc1` [Ia, 5-Fluoro-N-(4-(((4-methylphenyl)sulfonamido)methyl)benzyl)picolinamide], the “EC reduced compared with RB-108” value [6] is reported as “more than 1000 fold”.
With `Cc1ccc(S(=O)(=O)NCc2ccc(CNC(=O)c3ccc(F)nc3)cc2)cc1` [Ib, 6-Fluoro-N-(4-(((4-methylphenyl)sulfonamido)methyl)benzyl)nicotinamide] the “EC reduced compared with RB-108” value [6] was “more than 1000 fold”.
